Molecules are shown by their SMILES.

The target in assay [1] is Prothrombin (Homo sapiens) (UniProt P00734). The assay can be described thus: Apparent association constant against Coagulation factor II. In a few lines: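 Human α-thrombin, 5.9 nM, with chromogenic substrate Bz-Phe-Val-Arg-pNA at 0.2 mM. Uses the same general protocol as the fXa assay: pNA release read at 405 nm, with inhibitors auto-diluted in triplicate. Apparent Kass = [Eb]/[Ef][Io−Ib] at concentrations giving 20–80% inhibition. Values are mean ± SD when n≥3 and the average when n=2.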

The target in assay [2] is Coagulation factor X (Homo sapiens) (UniProt P00742). The assay can be described thus: Apparent association constant against coagulation factor X. The method in brief: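 Purchased human fXa, 3.2 nM final, in buffer of 0.06 M tris, 0.3 M NaCl, pH 7.4, with 1 mg/mL HSA in the enzyme diluent. Inhibitor is added in MeOH at 4–8 concentrations in triplicate, then Bz-Ile-Glu-Gly-Arg-pNA (0.3 mM stock in water) starts the reaction. Hydrolysis is read at 405 nm. Free and bound enzyme come from standard curves. Apparent Kass = [Eb]/[Ef][Io−Ib] at 20–80% inhibition.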
Chain of Coagulation factor X (Homo sapiens) (P00742 41-179 limits assumed): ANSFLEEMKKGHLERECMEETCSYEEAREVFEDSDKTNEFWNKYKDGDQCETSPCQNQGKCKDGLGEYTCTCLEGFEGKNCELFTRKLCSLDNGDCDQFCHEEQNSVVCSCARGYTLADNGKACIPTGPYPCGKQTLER
Chain of Coagulation factor X (Homo sapiens) (P00742 235-488 limits assumed): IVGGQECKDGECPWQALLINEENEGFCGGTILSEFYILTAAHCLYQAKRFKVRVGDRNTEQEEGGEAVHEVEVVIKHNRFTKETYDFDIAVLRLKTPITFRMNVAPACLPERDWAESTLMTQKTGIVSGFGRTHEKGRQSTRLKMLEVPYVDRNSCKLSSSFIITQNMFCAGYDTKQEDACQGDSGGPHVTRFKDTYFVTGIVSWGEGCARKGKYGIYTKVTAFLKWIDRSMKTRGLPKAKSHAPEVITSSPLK

Regarding `CC(C)(C)c1ccc(C(=O)Nc2ccccc2NC(=O)c2ccc(OC(F)(F)F)cc2)cc1`, the K ass in assay [1] and in assay [2] was 0 l M-1 each time.

With `COc1ccc(C(=O)Nc2ccc(C(=O)O)cc2NC(=O)c2ccc(C(C)(C)C)cc2)cc1`, the K ass in assay [1] was 70000 l M-1; in assay [2], 1.28e+07 l M-1.

On to `COc1ccc(C(=O)Nc2ccccc2NC(=O)c2ccc(OC)cc2Cl)cc1`, for which the figures for the K ass in assay [1] and in assay [2] were 30000 l M-1 and 710000 l M-1, respectively.

Turning to `COc1ccc(C(=O)Nc2cccc(NC(=O)c3ccc(OC)cc3)c2)cc1`, the K ass in assay [1] and in assay [2] was 0 l M-1 in each case.

Consider `COc1ccc(C(=O)Nc2cccc(O)c2NC(=O)c2ccc(OC)cc2)cc1`, for which the K ass in assay [1] was 10000 l M-1; in assay [2], 450000 l M-1.

Take `COc1ccc(C(=O)Nc2ccc(Cl)cc2NC(=O)c2ccc(OC)cc2)cc1`: the K ass in assay [2] is 420000 l M-1.

Take `COc1ccc(C(=O)Nc2ccccc2NC(=O)c2ccc(OC)cc2OC)cc1`: the results for the K ass in assay [1] and in assay [2] were 20000 l M-1 and 520000 l M-1, respectively.

For the molecule `COc1ccc(C(=O)Nc2ccccc2NC(=O)c2ccc(C(C)C)cc2)cc1`, the results for the K ass in assay [1] and in assay [2] were 80000 l M-1 and 4.91e+06 l M-1, respectively.

On to `COc1ccc(C(=O)Nc2ccccc2NC(=O)c2ccc(-c3ccccc3)cc2)cc1`, for which the results for the K ass in assay [1] and in assay [2] were 0 l M-1 and 1.1e+06 l M-1, respectively.

Take `COc1ccc(C(=O)Nc2ccc(OC)cc2NC(=O)c2ccc(OC)cc2)cc1`: the K ass in assay [2] was 1.25e+06 l M-1.

For `CCCCOc1ccc(C(=O)Nc2ccccc2NC(=O)c2ccc(OC)cc2)cc1`, the K ass in assay [1] was 0 l M-1; in assay [2] it was 80000 l M-1.

As for `Cc1ccc(C(=O)Nc2ccccc2NC(=O)c2ccc(C(C)(C)C)cc2)cc1`, the figures for the K ass in assay [1] and in assay [2] were 0 l M-1 and 280000 l M-1, respectively.

Regarding `CC(C)(C)c1ccc(C(=O)Nc2ccccc2NC(=O)c2cccc(F)c2)cc1`, the K ass in assay [1] was 0 l M-1; in assay [2], 400000 l M-1.

`COc1ccc(C(=O)Nc2ccc(NS(C)(=O)=O)cc2NC(=O)c2ccc(C(C)(C)C)cc2)cc1`: the K ass in assay [1] is 110000 l M-1; in assay [2], 7.65e+06 l M-1.

On to `CC(C)(C)c1ccc(C(=O)Nc2ccccc2NC(=O)c2ccccc2)cc1`, for which the K ass in assay [1] is 70000 l M-1; in assay [2] it was 380000 l M-1.

For `CCc1ccc(C(=O)Nc2ccccc2NC(=O)c2ccc(C(C)(C)C)cc2)cc1`, the results for the K ass in assay [1] and in assay [2] were 0 l M-1 and 10000 l M-1, respectively.

On to `CCCOc1ccc(C(=O)Nc2ccccc2NC(=O)c2ccc(OC)cc2)cc1`, for which the K ass was 0 l M-1 in assay [1] and 440000 l M-1 in assay [2].

On to `C=Cc1ccc(C(=O)Nc2ccccc2NC(=O)c2ccc(C(C)(C)C)cc2)cc1`, for which the K ass is 10000 l M-1 in assay [1] and 3.05e+06 l M-1 in assay [2].

As to `COc1ccc(C(=O)Nc2ccc(O)cc2NC(=O)c2ccc(OC)cc2)cc1`, the K ass is 20000 l M-1 in assay [1] and 640000 l M-1 in assay [2].

`COc1ccc(C(=O)Nc2ccc(C)cc2NC(=O)c2ccc(OC)cc2)cc1`: the K ass is 20000 l M-1 in assay [1] and 450000 l M-1 in assay [2].

As for `COc1ccc(C(=O)Nc2ccccc2NC(=O)c2ccc(OC)cc2)cc1`, the K ass in assay [1] is 20000 l M-1; in assay [2], 840000 l M-1.

As to `COc1ccc(C(=O)Nc2ccccc2NC(=O)c2ccc(C(C)(C)C)cc2)cc1`, the K ass is 50000 l M-1 in assay [1] and 7.31e+06 l M-1 in assay [2].

Consider `COc1cccc(C(=O)Nc2ccccc2NC(=O)c2ccc(C(C)(C)C)cc2)c1`, for which the K ass in assay [1] is 0 l M-1; in assay [2], 20000 l M-1.

Take `CCOc1ccc(C(=O)Nc2ccccc2NC(=O)c2ccc(OC)cc2)cc1`: the K ass in assay [1] was 0 l M-1; in assay [2] it was 640000 l M-1.

Take `COc1ccc(C(=O)Nc2ccccc2NC(=O)c2ccc(S(C)(=O)=O)cc2)cc1`: the K ass is 0 l M-1 in assay [1] and 530000 l M-1 in assay [2].

Take `COc1ccc(C(=O)Nc2ccccc2NC(=O)c2ccc(Oc3ccccc3)cc2)cc1`: the K ass was 0 l M-1 in assay [1] and 290000 l M-1 in assay [2].

Take `COc1ccc(C(=O)Nc2ccccc2NC(=O)c2ccc(C(=O)C(F)(F)F)cc2)cc1`: the K ass was 0 l M-1 in assay [1] and 10000 l M-1 in assay [2].

As for `COc1ccc(C(=O)Nc2ccccc2NC(=O)c2ccc(OC(C)(C)C)cc2)cc1`, the K ass in assay [1] is 10000 l M-1; in assay [2], 820000 l M-1.

In the case of `COc1ccc(C(=O)Nc2ccccc2NC(=O)c2ccc(N(C)C)cc2)cc1`, the K ass in assay [1] is 50000 l M-1; in assay [2] it was 1.69e+07 l M-1.

In the case of `COc1ccc(C(=O)N(C)c2ccccc2N(C)C(=O)c2ccc(OC)cc2)cc1`, the K ass in assay [1] and in assay [2] was 0 l M-1 throughout.

As to `CCCCCCOc1ccc(C(=O)Nc2ccccc2NC(=O)c2ccc(OC)cc2)cc1`, the K ass in assay [1] and in assay [2] was 0 l M-1 throughout.

`COc1ccc(C(=O)Nc2ccccc2NC(=O)c2ccc(C(C)(C)OC)cc2)cc1`: the K ass in assay [1] is 20000 l M-1; in assay [2] it was 2.35e+06 l M-1.

As to `COc1ccc(C(=O)Nc2ccc(C(=O)O)cc2NC(=O)c2ccc(OC)cc2)cc1`, the K ass is 20000 l M-1 in assay [1] and 320000 l M-1 in assay [2].

`COc1ccc(C(=O)Nc2ccccc2NC(=O)c2ccc(S(=O)(=O)N(C)C)cc2)cc1`: the K ass in assay [1] is 0 l M-1; in assay [2], 660000 l M-1.

For the molecule `COc1ccc(C(=O)Nc2cc(NS(C)(=O)=O)ccc2NC(=O)c2ccc(C(C)(C)C)cc2)cc1`, the K ass in assay [1] was 130000 l M-1; in assay [2] it was 1.3e+07 l M-1.

In the case of `COc1ccc(C(=O)Nc2ccccc2NC(=O)c2ccc([S+](C)[O-])cc2)cc1` (stereo not drawn), the K ass was 0 l M-1 in assay [1] and 430000 l M-1 in assay [2].

With `COc1ccc(C(=O)Nc2c(OC)ccc(OC)c2NC(=O)c2ccc(OC)cc2)cc1`, the K ass in assay [1] is 10000 l M-1; in assay [2], 770000 l M-1.

Consider `CC(C)(C)c1ccc(C(=O)Nc2ccccc2NC(=O)c2ccc(F)cc2)cc1`, for which the K ass in assay [1] was 0 l M-1; in assay [2] it was 510000 l M-1.

Turning to `CCc1ccc(C(=O)Nc2cc(O)ccc2NC(=O)c2ccc(OC)cc2)cc1`, the K ass in assay [1] was 40000 l M-1; in assay [2] it was 2.68e+06 l M-1.

As to `COc1ccc(C(=O)Nc2ccc(O)cc2NC(=O)c2ccc(C(C)(C)C)cc2)cc1`, the K ass in assay [1] was 40000 l M-1.

Take `C=Cc1cccc(C(=O)Nc2ccccc2NC(=O)c2ccc(C(C)(C)C)cc2)c1`: the K ass in assay [1] is 0 l M-1; in assay [2], 560000 l M-1.

As to `COc1ccc(C(=O)Nc2ccc(O)cc2NC(=O)c2ccc(N(C)C)cc2)cc1`, the results for the K ass in assay [1] and in assay [2] were 50000 l M-1 and 2.55e+07 l M-1, respectively.

Turning to `COc1ccc(C(=O)Nc2cc(O)ccc2NC(=O)c2ccc(C(C)(C)C)cc2)cc1`, the K ass in assay [1] is 50000 l M-1; in assay [2], 3.56e+06 l M-1.

As for `COc1ccc(C(=O)Nc2ccccc2NC(=O)c2ccc(SC)cc2)cc1`, the figures for the K ass in assay [1] and in assay [2] were 20000 l M-1 and 1.63e+06 l M-1, respectively.

Consider `COc1ccc(C(=O)Nc2ccccc2NC(=O)c2ccc(OC(C)C)cc2)cc1`, for which the K ass in assay [1] is 40000 l M-1; in assay [2], 1.19e+06 l M-1.

For the molecule `COc1ccc(C(=O)Nc2ccccc2N(C)C(=O)c2ccc(OC)cc2)cc1`, the K ass is 0 l M-1 in assay [1] and 20000 l M-1 in assay [2].

With `COc1ccc(C(=O)Nc2cc(C(=O)O)ccc2NC(=O)c2ccc(C(C)(C)C)cc2)cc1`, the K ass in assay [1] is 80000 l M-1; in assay [2], 3.99e+06 l M-1.

With `CC(C)(C)c1ccc(C(=O)Nc2ccccc2NC(=O)c2ccc(Cl)cc2)cc1`, the K ass is 50000 l M-1 in assay [1] and 2.92e+06 l M-1 in assay [2].

(Values after ChEMBL document CHEMBL1132962, “1,2-Dibenzamidobenzene inhibitors of human factor Xa” (J Med Chem, 2000).)
